Structures are written as SMILES.

Tested on in the first series: not listed separately
Nature of the series: Toxicity in Swiss albino mouse assessed as death at 100 mg/kg, sc measured up to 20 mins. Also noted: dose 100 mg/kg, route subcutaneous. It counts as organism-based. To be noted: in vivo, read-out: Activity. The method, boiled down: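 Mice given 100 mg/kg subcutaneously in preliminary screening, then later challenged with chloroform to induce ventricular fibrillation. CNS signs were recorded in the same animals. Value is the percent of treated animals that died.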
`CCCOc1cc(C)c(N(C)C(=O)CN)c(C)c1.O=C(O)C(=O)O`: the mortality at 20 min is 0%.
In the case of `CCCCOc1cc(C)c(N(C)C(=O)CN)c(C)c1.O=C(O)C(=O)O`, the mortality at 20 min stood at 0%.
With `Cc1cccc(C)c1NC(=O)CN` [GLYCINEXYLIDIDE], the mortality at 20 min is 0%.
In the case of `CCN(CC)CC(=O)Nc1c(C)cccc1C` [LIDOCAINE], the mortality at 20 min was 0%.
On the same count and under the same terms, as for `CCCOc1cc(C)c(N(CC)C(=O)CN)c(C)c1.O=C(O)C(=O)O`, the figure is 0%.
Same read-out and setting: as for `CCC(N)C(=O)N(CC)c1c(C)cccc1C.Cl` (stereo not drawn), the figure is 30%; as for `Cc1cccc(C)c1NC(=O)C(C)N` (stereo not drawn) [TOCAINIDE], 0%.

The subject of another series is Canis familiaris. Nature of the series: Antiarrhythmic activity in left anterior descending coronary artery ligated myocardial infarction dog model assessed as mean arterial blood pressure at infusion rate 0.5 mg/kg/min, iv. It counts as functional, Canis lupus familiaris.
Settings: not given
The method, boiled down:
(§1)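 Test agents were infused intravenously into dogs with coronary artery ligation-induced myocardial infarction and ventricular arrhythmias. In some runs, infusion stopped at clearing or at convulsion. In others, it continued until clearing. Ectopic beats, CNS signs (convulsions, opisthotonus, clonic spasms), respiratory arrest and mean arterial blood pressure were recorded, and doses are given in mmol/kg. Values are means±SD of 5–14 experiments or the mean of 8.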
Consider `CCN(CC)CC(=O)Nc1c(C)cccc1C` [LIDOCAINE], for which the Activity is recorded as 101 mmHg.
With `CCCOc1cc(C)c(N(CC)C(=O)CN)c(C)c1.O=C(O)C(=O)O`, the Activity was determined as 90 mmHg.
Still for that read-out and setting: to `Cc1cccc(C)c1NC(=O)C(C)N` (stereo not drawn) [TOCAINIDE] belongs 108 mmHg.

For another series, the system named is Canis familiaris. The series can be described thus: Antiarrhythmic activity in iv dosed left anterior descending coronary artery ligated myocardial infarction dog model assessed as dose required to reduction in ventricular ectopic beats to <= 5% at infusion rate 0.5 mg/kg/min.
Settings: not given
It counts as functional, Canis lupus familiaris, Heart. The essentials:
as §1
`CCN(CC)CC(=O)Nc1c(C)cccc1C` [LIDOCAINE]: the Activity came out at 0.21 mmol/kg.
The same measure, in the same setting: as for `CCCOc1cc(C)c(N(CC)C(=O)CN)c(C)c1.O=C(O)C(=O)O`, the figure is 0.09 mmol/kg.
The same measure, in the same setting: to `Cc1cccc(C)c1NC(=O)C(C)N` (stereo not drawn) [TOCAINIDE] belongs 0.32 mmol/kg.

For the next series, the system named is Canis familiaris. Nature of the series: Toxicity in iv dosed left anterior descending coronary artery ligated myocardial infarction dog model assessed as dose required to cause convulsion after infusion off. Particulars: in vivo. It counts as organism-based, Canis lupus familiaris. The method, boiled down: as §1
With `CCCOc1cc(C)c(N(CC)C(=O)CN)c(C)c1.O=C(O)C(=O)O`, the Activity is 0.16 mmol/kg.

The next series concerns Mus musculus. Nature of the series: Toxicity in Swiss albino mouse assessed as ataxia at 100 mg/kg, sc measured up to 20 mins. It counts as organism-based. Details: dose 100 mg/kg, route subcutaneous. Particulars: in vivo. The essentials: (§2)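 Mice were given test agents subcutaneously, 100 mg/kg in preliminary runs, and were then challenged with chloroform to induce ventricular fibrillation (a modification of Lawson's method). Protection is expressed as the percent of challenged animals that survived the challenge. In the same animals, ataxia, convulsions, loss of righting reflex and death were scored as the percent of treated animals.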
Regarding `CCCOc1cc(C)c(N(C)C(=O)CN)c(C)c1.O=C(O)C(=O)O`, the Activity is 20%.
As for `CCCCOc1cc(C)c(N(C)C(=O)CN)c(C)c1.O=C(O)C(=O)O`, the Activity turned out to be 0%.
The same measure, in the same setting: as for `Cc1cccc(C)c1NC(=O)CN` [GLYCINEXYLIDIDE], the figure is 0%; as for `CCN(CC)CC(=O)Nc1c(C)cccc1C` [LIDOCAINE], 100%.
For the molecule `CCCOc1cc(C)c(N(CC)C(=O)CN)c(C)c1.O=C(O)C(=O)O`, the Activity is listed as 0%.
`CCC(N)C(=O)N(CC)c1c(C)cccc1C.Cl` (stereo not drawn): the Activity amounted to 100%.
The same measure, in the same setting: as for `Cc1cccc(C)c1NC(=O)C(C)N` (stereo not drawn) [TOCAINIDE], the figure is 10%.

In another series the test system is Mus musculus. The series can be described thus: Toxicity in Swiss albino mouse assessed as convulsion at 100 mg/kg, sc measured up to 20 mins. It counts as organism-based. Also noted: dose 100 mg/kg, route subcutaneous. Particulars: in vivo. The method, boiled down: as §2
In the case of `CCCOc1cc(C)c(N(C)C(=O)CN)c(C)c1.O=C(O)C(=O)O`, the Activity is listed as 0%.
Same read-out and setting: to `CCCCOc1cc(C)c(N(C)C(=O)CN)c(C)c1.O=C(O)C(=O)O` belongs 0%; to `Cc1cccc(C)c1NC(=O)CN` [GLYCINEXYLIDIDE], 0%.
As for `CCN(CC)CC(=O)Nc1c(C)cccc1C` [LIDOCAINE], the Activity worked out at 100%.
The same measure, in the same setting: as for `CCCOc1cc(C)c(N(CC)C(=O)CN)c(C)c1.O=C(O)C(=O)O`, the figure is 0%; as for `CCC(N)C(=O)N(CC)c1c(C)cccc1C.Cl` (stereo not drawn), 100%; as for `Cc1cccc(C)c1NC(=O)C(C)N` (stereo not drawn) [TOCAINIDE], 0%.

Another series relates to Mus musculus. Nature of the series: Antiarrhythmic activity in Swiss albino mouse assessed as protection against chloroform-induced fibrillation at 100 mg/kg, sc treated 20 mins before chloroform challenge. To be noted: route subcutaneous. It counts as functional, Heart. The essentials: as §2
Take `CCCOc1cc(C)c(N(C)C(=O)CN)c(C)c1.O=C(O)C(=O)O`: the Activity came to 70%.
On the same count and under the same terms, as for `CCCCOc1cc(C)c(N(C)C(=O)CN)c(C)c1.O=C(O)C(=O)O`, the figure is 100%.
Consider `Cc1cccc(C)c1NC(=O)CN` [GLYCINEXYLIDIDE], for which the Activity turned out to be 10%.
Consider `CCN(CC)CC(=O)Nc1c(C)cccc1C` [LIDOCAINE], for which the Activity is given as 100%.
In the case of `CCCOc1cc(C)c(N(CC)C(=O)CN)c(C)c1.O=C(O)C(=O)O`, the Activity turned out to be 100%.
Same read-out and setting: to `CCC(N)C(=O)N(CC)c1c(C)cccc1C.Cl` (stereo not drawn) belongs 100%; to `Cc1cccc(C)c1NC(=O)C(C)N` (stereo not drawn) [TOCAINIDE], 20%.

For another series, the system named is Canis familiaris. The series can be described thus: Toxicity in left anterior descending coronary artery ligated myocardial infarction dog model assessed as dose required to cause convulsion at infusion rate at 0.5 mg/kg/min. It counts as organism-based, Canis lupus familiaris. To be noted: in vivo. The essentials:
as §1
Turning to `CCN(CC)CC(=O)Nc1c(C)cccc1C` [LIDOCAINE], the Activity came out at 0.27 mmol/kg.
On the same count and under the same terms, to `Cc1cccc(C)c1NC(=O)C(C)N` (stereo not drawn) [TOCAINIDE] belongs 0.3 mmol/kg.

The subject of another series is Mus musculus. The series can be described thus: Toxicity in Swiss albino mouse assessed as loss of righting reflex at 100 mg/kg, sc measured up to 20 mins. It counts as organism-based. Also noted: dose 100 mg/kg, route subcutaneous. To be noted: in vivo. The method, boiled down:
as §2
Turning to `CCCOc1cc(C)c(N(C)C(=O)CN)c(C)c1.O=C(O)C(=O)O`, the Activity is 0%.
On the same count and under the same terms, to `CCCCOc1cc(C)c(N(C)C(=O)CN)c(C)c1.O=C(O)C(=O)O` belongs 0%; to `Cc1cccc(C)c1NC(=O)CN` [GLYCINEXYLIDIDE], 0%.
As for `CCN(CC)CC(=O)Nc1c(C)cccc1C` [LIDOCAINE], the Activity is on record as 100%.
On the same count and under the same terms, to `CCCOc1cc(C)c(N(CC)C(=O)CN)c(C)c1.O=C(O)C(=O)O` belongs 0%.
For `CCC(N)C(=O)N(CC)c1c(C)cccc1C.Cl` (stereo not drawn), the Activity is given as 0%.
Turning to `Cc1cccc(C)c1NC(=O)C(C)N` (stereo not drawn) [TOCAINIDE], the Activity is listed as 0%.

A further series has as its system Mus musculus. The series can be described thus: Ratio of lidocaine ED50 to compound ED50 for antiarrhythmic activity sc dosed Swiss albino mouse assessed as protection against chloroform-induced ventricular fibrillation. It counts as functional, Heart.
Settings: not given
The method, boiled down: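 Each ED50 against chloroform-induced ventricular fibrillation in subcutaneously dosed mice came from at least three doses. Potency was calculated relative to lidocaine on a molar basis.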
As for `CCCOc1cc(C)c(N(C)C(=O)CN)c(C)c1.O=C(O)C(=O)O`, the “Ratio ED50” value was 0.8.
Same read-out and setting: to `CCCCOc1cc(C)c(N(C)C(=O)CN)c(C)c1.O=C(O)C(=O)O` belongs 1; to `Cc1cccc(C)c1NC(=O)CN` [GLYCINEXYLIDIDE], 0.3; to `CCN(CC)CC(=O)Nc1c(C)cccc1C` [LIDOCAINE], 1.
On to `CCCOc1cc(C)c(N(CC)C(=O)CN)c(C)c1.O=C(O)C(=O)O`, for which the “Ratio ED50” value stood at 1.6.
For the molecule `Cc1cccc(C)c1NC(=O)C(C)N` (stereo not drawn) [TOCAINIDE], the “Ratio ED50” value is 0.2.

The test system of another series is Canis familiaris. Nature of the series: Antiarrhythmic activity in left anterior descending coronary artery ligated myocardial infarction dog model assessed as clearing value as reduction in ventricular ectopic beat rate per min at infusion rate 0.5 mg/kg/min, iv treated until arrhythmia cleared. It counts as functional, Canis lupus familiaris, Heart.
Settings: not given
The method, boiled down:
as §1
`CCN(CC)CC(=O)Nc1c(C)cccc1C` [LIDOCAINE]: the Activity is recorded as 133 bpm.
`CCCOc1cc(C)c(N(CC)C(=O)CN)c(C)c1.O=C(O)C(=O)O`: the Activity is 168 bpm.
For `Cc1cccc(C)c1NC(=O)C(C)N` (stereo not drawn) [TOCAINIDE], the Activity is 148 bpm.

The test system of another series is Canis familiaris. The series can be described thus: Toxicity in left anterior descending coronary artery ligated myocardial infarction dog model assessed as dose required to cause convulsion at infusion rate at 0.66 mg/kg/min. It counts as organism-based, Canis lupus familiaris. Particulars: in vivo. The essentials: as §1
On to `CCCOc1cc(C)c(N(CC)C(=O)CN)c(C)c1.O=C(O)C(=O)O`, for which the Activity worked out at 0.13 mmol/kg.

The subject of the next series is Canis familiaris. The series can be described thus: Antiarrhythmic activity in left anterior descending coronary artery ligated myocardial infarction dog model assessed as clearing value as reduction in ventricular ectopic beats to <= 5% for 5 mins at infusion rate 0.5 mg/kg/min, iv treated until arrhythmia cleared. It counts as functional, Canis lupus familiaris, Heart. Details: scale not given: the % may be the effect or the level left.
Settings: not given
The method, boiled down: as §1
In the case of `CCN(CC)CC(=O)Nc1c(C)cccc1C` [LIDOCAINE], the Activity is 4%.
On the same count and under the same terms, to `CCCOc1cc(C)c(N(CC)C(=O)CN)c(C)c1.O=C(O)C(=O)O` belongs 1%; to `Cc1cccc(C)c1NC(=O)C(C)N` (stereo not drawn) [TOCAINIDE], 2%.

In a further series the test system is Mus musculus. The series can be described thus: Antiarrhythmic activity in sc dosed Swiss albino mouse assessed as protection against chloroform-induced ventricular fibrillation. Particulars: Heart. It counts as functional. The method, boiled down: as §2
The term ED50 denotes the dose at which the effect has come halfway, by size or by number of responders. For the molecule `CCCOc1cc(C)c(N(C)C(=O)CN)c(C)c1.O=C(O)C(=O)O`, the 50% effective dose (ED50) stood at 340 µmol/kg.
Same read-out and setting: to `CCCCOc1cc(C)c(N(C)C(=O)CN)c(C)c1.O=C(O)C(=O)O` belongs 270 µmol/kg; to `Cc1cccc(C)c1NC(=O)CN` [GLYCINEXYLIDIDE], 900 µmol/kg.
Still for that read-out and setting: to `CCN(CC)CC(=O)Nc1c(C)cccc1C` [LIDOCAINE] belongs 260 µmol/kg; to `CCCOc1cc(C)c(N(CC)C(=O)CN)c(C)c1.O=C(O)C(=O)O`, 160 µmol/kg; to `Cc1cccc(C)c1NC(=O)C(C)N` (stereo not drawn) [TOCAINIDE], 1300 µmol/kg.
